Screens deposited in PubChem by several laboratories.
Neddylation inh: blocks human cullin neddylation | P61081+Q13564 | TR-FRET cullin neddylation, biochemical | inhibition, % at 25 µM | 360,000 compounds, 0.58% hits | AID 651699; in the data active means inhibition above about 36%
PfM18AAP inh-1: PfM18AAP enzyme inhibition | recombinant PfM18AAP, H-Glu-NHMec fluorogenic cleavage | inhibition, % at 7.35 µM | 290,000 compounds, 1.2% hits;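 active means inhibition above the campaign mean inhibition over all tested compounds plus 3 SD, cut at about 28% in these data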;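 further: 0% = plate median of test compound wells and 100% = 2 mM ZnCl2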
HKDC1 inh: HKDC1 (human) hexokinase inhibition; Q2TB90; recombinant HKDC1, G6PDH/diaphorase resazurin coupled fluorescence; inhibition, % at 20 µM; 340,000 compounds, 0.16% hits;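 active means inhibition above about 35% when tested at 20 µM, limit read from the data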;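 further: plate controls were DMSO wells with enzyme for no effect and DMSO wells lacking enzyme for full effect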
Target sequence (Q2TB90 whole entry, looked up): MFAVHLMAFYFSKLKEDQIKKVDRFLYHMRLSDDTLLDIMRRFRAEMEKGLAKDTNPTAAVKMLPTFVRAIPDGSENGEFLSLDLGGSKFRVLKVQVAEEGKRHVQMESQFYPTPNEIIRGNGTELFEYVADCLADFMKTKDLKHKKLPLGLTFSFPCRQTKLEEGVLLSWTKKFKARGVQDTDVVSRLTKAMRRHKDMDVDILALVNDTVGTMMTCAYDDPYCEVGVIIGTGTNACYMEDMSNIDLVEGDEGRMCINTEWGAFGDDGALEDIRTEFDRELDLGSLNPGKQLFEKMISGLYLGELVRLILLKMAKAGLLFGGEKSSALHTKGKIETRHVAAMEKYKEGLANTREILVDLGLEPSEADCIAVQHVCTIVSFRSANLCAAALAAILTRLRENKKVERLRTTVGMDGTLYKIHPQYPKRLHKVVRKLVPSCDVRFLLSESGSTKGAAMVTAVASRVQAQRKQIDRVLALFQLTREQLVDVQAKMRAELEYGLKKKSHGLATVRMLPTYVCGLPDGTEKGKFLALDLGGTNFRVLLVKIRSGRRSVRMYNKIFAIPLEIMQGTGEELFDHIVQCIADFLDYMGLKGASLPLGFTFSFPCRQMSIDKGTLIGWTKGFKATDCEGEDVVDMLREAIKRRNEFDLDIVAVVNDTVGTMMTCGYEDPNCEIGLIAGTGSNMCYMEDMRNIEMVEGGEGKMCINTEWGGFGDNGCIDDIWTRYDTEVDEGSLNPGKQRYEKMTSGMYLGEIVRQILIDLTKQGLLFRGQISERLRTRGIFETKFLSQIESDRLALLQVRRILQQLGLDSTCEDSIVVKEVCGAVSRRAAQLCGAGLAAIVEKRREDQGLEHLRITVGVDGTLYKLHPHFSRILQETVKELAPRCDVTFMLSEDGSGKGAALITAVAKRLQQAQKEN
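System: Recombinant HKDC1 hexokinase | Amount: HKDC1 at 5 µg/mL | Reagent: Glucose with 1 mM ATP | Doses: Single 20 µM dose | Incubation: Reaction time 90 min, room temperature, protected from light | Signal: Coupled resazurin fluorescence, excitation 525 nm, emission 613 nm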
PfG6PD inh: PfG6PD (Plasmodium falciparum) enzyme inhibition; PfGluPho enzyme, NADPH resazurin-diaphorase fluorescence; inhibition, % at 20 µM; 350,000 compounds, 0.78% hits;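 active means inhibition reaching at least a set limit at 20 µM in the primary screen, cut at about 59% in these data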;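 further: 0% = DMSO wells with substrate and 100% = DMSO wells lacking glucose-6-phosphate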
PfM18AAP inh-2: PfM18AAP inhibition, confirmation. shares compounds with PfM18AAP inh-1. recombinant PfM18AAP, H-Glu-NHMec fluorogenic cleavage. inhibition, % at 7.35 µM. 2,400 compounds, 28% hits;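 active means mean inhibition over replicate wells above the hit cutoff set for the earlier primary screen, cut at about 29% in these data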;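 further: 0% = median of test compound wells and 100% = 2 mM ZnCl2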
CTSL1 confirm: Cathepsin L (human) inhibition, confirmation; shares compounds with PfM18AAP inh-1; 2,400 tested, under 10 active; purified cathepsin L1, Z-Leu-Arg-MCA fluorescence; AID 2178; inhibition, % at 5.96 µM;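 active means average inhibition across replicates above the hit cutoff set in the earlier primary screen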;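 further: 0% = median of test compound wells and 100% = Z-Phe-Ala-diazomethylketone 1 µM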
The depositor's hits bear a star; i = inactive; nt = no result shown. Rows were chosen to be rich in hits. Some 2.2% of all compounds tested hit in one or more screens of this group.

SMILES | Neddylation inh | PfM18AAP inh-1 | HKDC1 inh | PfG6PD inh | PfM18AAP inh-2 | CTSL1 confirm
COCCN1CCN(C(=O)C2CCC(=O)N(Cc3ccccc3OC)C2)CC1 (stereo unspecified) | -1 | -1 | 7 | -25 | nt | nt
CCC1CCCCN1CCCNC(=O)c1ccc(CS(=O)(=O)c2ccccc2C)o1 (stereo unspecified) | 6 | 1 | -6 | 1 | nt | nt
CC(=O)c1sc(NC(=O)c2ccc(C)c(C)c2)nc1C | -52 | -9 | -7 | 5 | nt | nt
c1ccc(-c2nnnn2-c2ccccc2)cc1 | -4 | -7 | 0 | 4 | nt | nt
CC(=O)c1cc(-c2ccc(F)cc2)n(CCC(=O)Nc2cc(C)[nH]n2)c1C | 13 | 57* | -5 | 7 | -48 | -5
O=C1c2ccccc2OC2(C=Cc3ccccc3O2)N1Cc1ccccc1 (stereo unspecified) | -11 | 0 | 5 | -11 | nt | nt
COc1ccc(S(=O)(=O)N2c3cc(Cl)ccc3Oc3nc4ccccc4nc32)cc1 | 28 | -7 | 0 | 7 | nt | nt
CCC(CC)c1nnc(NC(=O)C2CC(=O)N(CCc3ccc(F)cc3)C2)s1 (stereo unspecified) | 6 | 35* | -3 | 36 | -41 | -3
O=C1/C(=C\c2ccccc2)CN(C(=O)CCN2CCCCC2)C/C1=C/c1ccccc1 | 1 | nt | 13 | 44 | nt | nt
O=C(NCc1ccccn1)C(=O)N/N=C/c1ccc2c(c1)OCO2 | -18 | 37* | -2 | -6 | -25 | 7
Nc1c(C(=O)Nc2cccc(C(=O)O)c2)sc2nc3c(cc12)CCCC3 | nt | 6 | 3 | 32 | nt | nt
CCOc1cc(CN2CCC(N3CCC(C(=O)NC4CC4)CC3)CC2)ccc1O | -1 | nt | nt | 20 | nt | nt
O=C(Nc1ccc(Cl)cc1Cl)c1ccc2c(c1)OCCO2 | -6 | nt | 0 | 15 | nt | nt
Cn1c(N)c(C(=O)N/N=C/c2ccccc2)sc1=S | 39 | 34* | 0 | -4 | -35 | 2
O=C1C=CC(=O)N1c1ccc(O)cc1 | 0 | -15 | -3 | 22 | nt | nt
COc1ccc(C2CC(=O)N3C(=C2C#N)SCC3(O)c2ccccc2)cc1 (stereo unspecified) | -21 | 17 | -10 | 14 | nt | nt
O=C(Cc1ccc2c(c1)OCCO2)c1c(O)cc(O)cc1O | 7 | 39* | -5 | -30 | 28 | 1
COc1cc(/C=N/O)cc(Br)c1OC | 1 | 2 | -3 | 7 | nt | nt
O=C1c2ccccc2C(=O)N1/N=C/c1ccc(O)c(O)c1O | -19 | 66* | 1 | 98* | 40* | 2
O=C(NCC(=O)N1CCN(Cc2c(F)cccc2Cl)CC1)c1cccc(Cl)c1 | 10 | nt | -5 | -16 | nt | nt
CC(=O)N(c1ccc2oc(=O)sc2c1)S(=O)(=O)c1ccc(C(=O)O)cc1 | -7 | 46* | -15 | 19 | 8 | -3
CNC(=O)C(Sc1ccccc1)c1ccccc1 (stereo unspecified) | -7 | -1 | -2 | 2 | nt | nt
O=C(NNc1ccc([N+](=O)[O-])cc1[N+](=O)[O-])C1C2CCCCC21 (stereo unspecified) | -21 | 6 | -10 | -4 | nt | nt
Cc1nc2ccccn2c1-c1csc(Nc2ccc(C(=O)O)cc2)n1 | 17 | 43* | 4 | 16 | 23 | 0
COc1ccc(N2C(N)=C(C#N)C(c3ccsc3)C3=C2CCCC3=O)c(OC)c1 (stereo unspecified) | 9 | 35* | -5 | 19 | -33 | -4
SMILES | Neddylation inh | PfM18AAP inh-1 | HKDC1 inh | PfG6PD inh | PfM18AAP inh-2 | CTSL1 confirm
CCOc1ccc(S(=O)(=O)N2CCCC(C(=O)NC3CCCC3)C2)cc1 (stereo unspecified) | 3 | -4 | -6 | 4 | nt | nt
C[C@H](NC(=O)c1ncn2c1c(=O)[nH]c1ccc(Br)cc12)c1ccccc1 | -180 | nt | nt | -1 | nt | nt
Cc1nc2ccccn2c1-c1csc(Nc2cccc(O)c2)n1 | 6 | 38* | -7 | 42 | 23 | 5
O=[N+]([O-])c1ccc(-c2ccn[nH]2)o1 | -22 | 40* | 13 | -4 | -44 | -9
CC(=O)Oc1ccc2occ(/C=N/c3cc(=O)[nH]c(=S)[nH]3)c(=O)c2c1 | -16 | 35* | -4 | -18 | 11 | -8
CC1(C)c2ssc(=S)c2-c2ccccc2N1C(=O)c1ccco1 | -17 | 0 | 7 | 25 | nt | nt
CC(C)N(Cc1ccccc1)C(=O)CN1C(=O)NC2(CCCCCC2)C1=O | 16 | nt | -7 | 0 | nt | nt
Cc1ccc(C(c2sc3ncnn3c2O)N2CCCCC2)cc1 (stereo unspecified) | -9 | 47* | -3 | -4 | -14 | -11
COC(=O)CCC(=O)NC(=S)Nc1sc(C)c(C)c1C(N)=O | -49 | 14 | -13 | 5 | nt | nt
CCN(CC)S(=O)(=O)c1ccc2oc(SCC(=O)NC3CC3)nc2c1 | -8 | 32* | -5 | 24 | -24 | -8
O=C(Nc1nnc(Cc2ccc([N+](=O)[O-])cc2)s1)c1ccc2c(c1)OCO2 | -1 | 3 | 4 | 18 | nt | nt
COc1cccc(NC(=O)c2sc3nc(N4CCOCC4)c4c(c3c2N)CCCC4)c1 | -60 | 50* | 12 | 58 | 2 | -18
Cc1noc(C)c1CSCC(=O)N(C)CC(=O)Nc1ccc(Cl)c(C(F)(F)F)c1 | -2 | nt | -1 | 26 | nt | nt
O=C(Nc1ccc(C(=O)O)cc1)/C(=C\c1ccco1)NC(=O)c1ccco1 | -5 | 32* | -5 | 11 | -44 | 1
Oc1ccc(-c2csc(-c3cccnc3)n2)cc1O | -35 | 73* | 6 | -1 | 85* | 1
CC1(C)CC(=O)C/C(=N/NC(=O)COc2ccc3ccccc3c2Br)C1 | -227 | 0 | 0 | -7 | nt | nt
COc1cc(C(=O)NNc2nc3cc4c(cc3s2)OCO4)cc(OC)c1OC | -10 | 41* | 0 | 54 | 16 | -6
Cc1cc(C)nc(SCCc2ccncc2)n1 | -8 | 50* | -3 | 42 | -8 | -3
O=C(N/N=C/c1ccc(O)c(O)c1O)/C(=C/c1ccc([N+](=O)[O-])cc1)NC(=O)c1ccccc1 | -41 | 54* | 25 | 84* | 34* | -2
COc1ccc(-c2cc(C(=O)N3CCN(c4ncccn4)CC3)c3ccccc3n2)c(OC)c1 | 32 | -8 | -7 | 18 | nt | nt
COc1cc(/C=N/Nc2cc(C)nc(NS(=O)(=O)c3ccccc3)n2)ccc1O | 18 | 32* | -4 | -7 | -23 | -6
Cn1c(C(=O)NCCCN2CCN(c3ccccc3F)CC2)cc2c(=O)[nH]c3ccccc3c21 | 23 | -1 | 6 | 7 | nt | nt
Cn1ccc(C(=O)NC(=S)Nc2ccc([N+](=O)[O-])cc2O)n1 | -60 | 34* | 15 | -16 | 41* | -4
CCOc1ccc(/C=C2\CCCc3c2nc2ccccc2c3C(=O)O)cc1OC | -9 | 27 | nt | nt | nt | nt
Oc1c(/C=N/c2ncn[nH]2)ccc2ccccc12 | 12 | 64* | 27 | 31 | 52* | -4
SMILES | Neddylation inh | PfM18AAP inh-1 | HKDC1 inh | PfG6PD inh | PfM18AAP inh-2 | CTSL1 confirm
O=C(O)CCc1nc(-c2ccccc2)c(-c2ccccc2)o1 | nt | 15 | nt | nt | nt | nt
CN(C)c1cccc(C(=O)NCc2ccccc2Cl)c1 | 34 | 0 | -11 | 7 | nt | nt
Cc1[nH]oc(=O)c1N=Nc1ccc2[nH]c(=O)[nH]c2c1 | -44 | nt | 14 | 15 | nt | nt
Cc1cc(C)c(-c2cc(C(=O)Nc3c(C)n(C)n(-c4ccccc4)c3=O)[nH]n2)c(O)c1 | 11 | 41* | 6 | -12 | -17 | 4
NC(=O)c1sc(=S)n(-c2ccc(Br)cc2)c1N | -22 | 38* | -4 | 6 | -41 | 0
Cc1cc(C)c(C2=CC(=O)C[C@H](c3ccc4c(c3)OCO4)C2)c(C)c1 | -23 | nt | -2 | 2 | nt | nt
